Assay results: ChEMBL document CHEMBL4422698, “Wortmannin and Wortmannine Analogues from an Undescribed Niesslia sp” (2019)
≈ marks a conversion by molar mass, not a printed value. One block for each compound: values may come before it. Calls of active or inactive are those of the source. The rule behind the calls is not given here.

How the values were obtained:
Candida albicans [1] = experiment: Antifungal activity against Candida albicans ATCC 10231 assessed as zone of inhibition at 50 ug/disk by disk diffusion method; assay type: functional; conditions: for zone of inhibition at 50 µg/disc: read-out: IZ
Outline: (§1)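 Agar disk diffusion zone-of-inhibition assay on C. albicans ATCC 10231, C. neoformans H99 and S. aureus ATCC 43330, run per NCCLS recommendations. Compound applied at 50 μg/disk, amphotericin B control at 25 μg/disk. Inhibition zone diameter recorded in mm.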

Cryptococcus neoformans [2] = experiment: Antifungal activity against Cryptococcus neoformans H99 assessed as zone of inhibition at 50 ug/disk by disk diffusion method; assay type: functional; conditions: for zone of inhibition at 50 µg/disc: var grubii H99, read-out: IZ; for inhibition zone (IZ): var grubii H99; outline: as §1
Staphylococcus aureus = experiment: Antibacterial activity against Staphylococcus aureus ATCC 43330 assessed as zone of inhibition at 50 ug/disk by disk diffusion method; assay type: functional, organism-based; outline: as §1
[3] = test system: Schizosaccharomyces pombe; experiment: Ratio of MIC50 for Schizosaccharomyces pombe isolate MJ1682 harboring efflux mutant to MIC50 for Schizosaccharomyces pombe SAK1; assay type: functional
Outline: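 S. pombe efflux mutant MJ1682 (caf5::bsdR pap1-del pmd1-del mfs1-del bfr1-del) and wild-type SAK1 grown in YES medium for 72 h with serially diluted compound. Viability read on a plate reader with Alamar Blue, itraconazole as positive control. Ratio of the MIC50 of the mutant to that of the wild type.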

Aspergillus fumigatus = experiment: Antifungal activity against Aspergillus fumigatus measured after 48 hrs by broth microdilution method; assay type: functional
Outline: (§2)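 NCCLS serial broth microdilution in RPMI-1640 with 0.165 M MOPS, pH 7.0. Compounds dissolved in DMSO and serially diluted in the medium. MIC-50 taken spectrophotometrically as the lowest concentration giving 50% growth inhibition versus the untreated control. Read at 48 h for C. albicans and A. fumigatus, 72 h for C. neoformans.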

Candida albicans [4] = experiment: Antifungal activity against Candida albicans ATCC 10231 measured after 48 hrs by broth microdilution method; assay type: functional; conditions: ATCC 10231, 48 h; outline: as §2
Candida albicans [5] = experiment: Antifungal activity against Candida albicans ATCC 10231 at 25 uM measured after 24 hrs
Cryptococcus neoformans [6] = experiment: Antifungal activity against Cryptococcus neoformans H99 measured after 72 hrs by broth microdilution method; assay type: functional; conditions: var grubii H99 ; outline: as §2
Candida albicans [7] = experiment: Antifungal activity against Candida albicans ATCC 10231 assessed as zone of inhibition at 25 ug/disk by disk diffusion method; assay type: functional; conditions: read-out: IZ
Cryptococcus neoformans [8] = experiment: Antifungal activity against Cryptococcus neoformans H99 assessed as zone of inhibition at 25 ug/disk by disk diffusion method; assay type: functional; conditions: var grubii H99, read-out: IZ; outline: as §1

Structure (SMILES): COC[C@H]1OC(=O)c2coc3c2[C@@]1(C)C1=C(C3=O)[C@@H]2CCC(=O)[C@@]2(C)C[C@H]1OC(=O)C(C)C
zone of inhibition at 50 µg/disc (Candida albicans [1]): 25 mm | zone of inhibition at 50 µg/disc (Cryptococcus neoformans [2]): 13 mm | inhibition zone (IZ) (Staphylococcus aureus): inactive

Structure (SMILES): CCC(C)C(=O)O[C@@H]1C[C@]2(C)C(=O)CC[C@H]2C2=C1[C@@]1(C)[C@@H](COC)OC(=O)[C@@H]3[C@H](O)NC(=O)[C@@]31C2=O (stereo not given in full)
inhibition zone (IZ) (Candida albicans [1]): inactive | inhibition zone (IZ) (Cryptococcus neoformans [2]): inactive | inhibition zone (IZ) (Staphylococcus aureus): inactive

Structure (SMILES): CCC(C)C(=O)O[C@@H]1C[C@]2(C)C(=O)CC[C@H]2C2=C1[C@@]1(C)[C@@H](COC)OC(=O)[C@@H]3[C@@H](O)NC(=O)[C@@]31C2=O (stereo not given in full)
inhibition zone (IZ) (Candida albicans [1]): inactive | inhibition zone (IZ) (Cryptococcus neoformans [2]): inactive | inhibition zone (IZ) (Staphylococcus aureus): inactive

Structure (SMILES): COC[C@H]1OC(=O)[C@@H]2[C@H](O)NC(=O)[C@@]23C(=O)C2=C([C@H](OC(=O)C(C)C)C[C@]4(C)C(=O)CC[C@@H]24)[C@@]13C
inhibition zone (IZ) (Candida albicans [1]): inactive | inhibition zone (IZ) (Cryptococcus neoformans [2]): inactive | inhibition zone (IZ) (Staphylococcus aureus): inactive

MIC50 (Aspergillus fumigatus): 200 µM (≈ 94.1 µg/mL) | MIC50 (Candida albicans [4]): 200 µM (≈ 94.1 µg/mL) | MIC50 (Cryptococcus neoformans [6]): 100 µM (≈ 47.1 µg/mL)
Structure (SMILES): CCC(C)C(=O)O[C@@H]1C[C@]2(C)C(=O)CC[C@H]2C2=C1[C@]1(C)c3c(coc3C2=O)C(=O)O[C@@H]1COC (stereo not given in full)
Ratio [3]: 0.1 | zone of inhibition at 50 µg/disc (Candida albicans [1]): 25 mm | zone of inhibition at 50 µg/disc (Cryptococcus neoformans [2]): 16 mm | inhibition zone (IZ) (Staphylococcus aureus): inactive | Activity (Candida albicans [5]): Active

Structure (SMILES): COC[C@H]1OC(=O)[C@@H]2[C@@H](O)NC(=O)[C@@]23C(=O)C2=C([C@H](OC(=O)C(C)C)C[C@]4(C)C(=O)CC[C@@H]24)[C@@]13C
inhibition zone (IZ) (Candida albicans [1]): inactive | inhibition zone (IZ) (Cryptococcus neoformans [2]): inactive | inhibition zone (IZ) (Staphylococcus aureus): inactive

Structure (SMILES): C[C@@H]1[C@H](O)[C@@H](C)/C=C/C=C/C=C/C=C/C=C/C=C/C=C/[C@H](O[C@@H]2O[C@H](C)[C@@H](O)[C@H](N)[C@@H]2O)C[C@@H]2O[C@](O)(C[C@@H](O)C[C@@H](O)[C@H](O)CC[C@@H](O)C[C@@H](O)CC(=O)O[C@H]1C)C[C@H](O)[C@H]2C(=O)O [AMPHOTERICIN B]
zone of inhibition at 25 µg/disc (Candida albicans [7]): 10 mm | zone of inhibition at 25 µg/disc (Cryptococcus neoformans [8]): 13 mm
